In ChEMBL document CHEMBL1136156, “A specific anti-Helicobacter pylori agent NE2001: synthesis and its effect on the growth of H. pylori” (2003):
Converted amounts (≈) assume the structure as drawn.

Columns and labels:
Type in all cases: functional
Escherichia coli = test: Antibacterial activity against Escherichia coli K-12 was determined
Method in brief: (§1)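 Agar dilution MIC on Mueller–Hinton agar for reference strains of other species. Compounds were dissolved in DMSO and serially diluted two-fold. Strains were stored at -80 °C before testing. MIC was taken as the minimum concentration completely inhibiting growth.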

Helicobacter pylori [1] = test: Antibacterial activity against Helicobacter pylori ATCC 43504 was determined
Method in brief: (§2)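 Agar dilution MIC on Columbia agar with 7% defibrinated sheep blood. Compounds were dissolved in DMSO and serially diluted two-fold. Inoculum was grown 24 h at 37 °C in Brucella broth with 5% fetal bovine serum under microaerophilic gas (5% O2, 10% CO2, 85% N2) and adjusted to about 10^8 CFU/mL, then streaked onto ~2 cm squares. Plates were incubated microaerophilically for 3 days at 37 °C. MIC was the lowest concentration giving complete growth inhibition.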

Staphylococcus aureus = test: Antibacterial activity against Staphylococcus aureus 209P JC was determined; method in brief: as §1
Enterococcus faecalis = test: Antibacterial activity against Enterococcus faecalis was determined; method in brief: as §1
Helicobacter pylori [2] = test: Antibacterial activity against Helicobacter pylori HP0019 was determined; method in brief: as §2
Helicobacter pylori [3] = test: Antibacterial activity against Helicobacter pylori HP003 was determined; method in brief: as §2
Helicobacter pylori [4] = test: Antibacterial activity against Helicobacter pylori HP004 was determined
Method in brief: (§3)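 Agar dilution MIC on Columbia agar with 7% defibrinated sheep blood. Compounds dissolved in DMSO and serially diluted twofold. Inoculum was H. pylori grown 24 h at 37 °C in Brucella broth with 5% fetal bovine serum under microaerophilic gas (5% O2, 10% CO2, 85% N2), adjusted to about 10^8 CFU/mL and streaked by loop. Plates were incubated microaerophilically for 3 days at 37 °C. MIC taken as the lowest concentration giving complete growth inhibition.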

Helicobacter pylori [5] = test: Antibacterial activity against Helicobacter pylori HP007 was determined; method in brief: as §2
Helicobacter pylori [6] = test: Antibacterial activity against Helicobacter pylori HP008 was determined; method in brief: as §2
Helicobacter pylori [7] = test: Antibacterial activity against Helicobacter pylori HP020 was determined; method in brief: as §3
Helicobacter pylori [8] = test: Antibacterial activity against Helicobacter pylori HP021 was determined; method in brief: as §2
Helicobacter pylori [9] = test: Antibacterial activity against Helicobacter pylori HP022 was determined; method in brief: as §2
Helicobacter pylori [10] = test: Antibacterial activity against Helicobacter pylori HP001 was determined; method in brief: as §2
Helicobacter pylori [11] = test: Antibacterial activity against Helicobacter pylori HP0016 was determined; method in brief: as §2
Helicobacter pylori [12] = test: Antibacterial activity against Helicobacter pylori HP0017 was determined; method in brief: as §2
Helicobacter pylori [13] = test: Antibacterial activity against Helicobacter pylori HP0018 was determined; method in brief: as §3
Klebsiella pneumoniae = test: Antibacterial activity against Klebsiella pneumoniae was determined; method in brief: as §1
Morganella morganii = test: Antibacterial activity against Morganella morganii was determined; method in brief: as §1
[14] = test system: Staphylococcus epidermidis; test: Antibacterial activity against Staphylococcus epidermidis was determined; method in brief: as §1

SMILES: O=C(O)c1ccc(-c2ccc(O)cc2)cc1
- MIC (Escherichia coli): > 64 µg/mL
- MIC (Helicobacter pylori [1]): > 64 µg/mL
- MIC (Staphylococcus aureus): > 64 µg/mL

SMILES: Cc1ccc(COC(=O)c2ccc(-c3ccc(OC(=O)c4ccc(CN=C(N)N)cc4)cc3)cc2)cc1.Cl
- MIC (Escherichia coli): > 64 µg/mL
- MIC (Enterococcus faecalis): > 64 µg/mL
- MIC (Helicobacter pylori [2]): 1.6 µg/mL
- MIC (Helicobacter pylori [3]): 0.8 µg/mL
- MIC (Helicobacter pylori [4]): 0.8 µg/mL
- MIC (Helicobacter pylori [5]): 0.8 µg/mL
- MIC (Helicobacter pylori [6]): 0.8 µg/mL
- MIC (Helicobacter pylori [7]): 0.8 µg/mL
- MIC (Helicobacter pylori [8]): 0.8 µg/mL
- MIC (Helicobacter pylori [9]): 0.8 µg/mL
- MIC (Helicobacter pylori [1]): 0.8 µg/mL
- MIC (Helicobacter pylori [10]): 0.4 µg/mL
- MIC (Helicobacter pylori [11]): 0.8 µg/mL
- MIC (Helicobacter pylori [12]): 1.6 µg/mL
- MIC (Helicobacter pylori [13]): 0.4 µg/mL
- MIC (Klebsiella pneumoniae): > 64 µg/mL
- MIC (Morganella morganii): > 64 µg/mL
- MIC [14]: > 64 µg/mL
- MIC (Staphylococcus aureus): > 64 µg/mL

SMILES: Cl.N=C(N)NCc1ccc(C(=O)Nc2ccccc2)cc1
- MIC (Escherichia coli): > 64 µg/mL
- MIC (Helicobacter pylori [1]): > 64 µg/mL
- MIC (Staphylococcus aureus): > 64 µg/mL

SMILES: Cc1ccc(CO)cc1
- MIC (Escherichia coli): > 64 µg/mL
- MIC (Helicobacter pylori [1]): > 64 µg/mL
- MIC (Staphylococcus aureus): > 64 µg/mL

SMILES: Cc1ncc([N+](=O)[O-])n1CCO [METRONIDAZOLE]
- MIC (Escherichia coli): > 100 µg/mL
- MIC (Enterococcus faecalis): > 100 µg/mL
- MIC (Helicobacter pylori [2]): 32 µg/mL (≈ 187 µM)
- MIC (Helicobacter pylori [3]): 2 µg/mL (≈ 11.7 µM)
- MIC (Helicobacter pylori [4]): 8 µg/mL (≈ 46.7 µM)
- MIC (Helicobacter pylori [5]): 16 µg/mL (≈ 93.5 µM)
- MIC (Helicobacter pylori [6]): 32 µg/mL (≈ 187 µM)
- MIC (Helicobacter pylori [7]): 128 µg/mL (≈ 748 µM)
- MIC (Helicobacter pylori [8]): 32 µg/mL (≈ 187 µM)
- MIC (Helicobacter pylori [9]): 16 µg/mL (≈ 93.5 µM)
- MIC (Helicobacter pylori [1]): 64 µg/mL (≈ 374 µM)
- MIC (Helicobacter pylori [10]): 4 µg/mL (≈ 23.4 µM)
- MIC (Helicobacter pylori [11]): 32 µg/mL (≈ 187 µM)
- MIC (Helicobacter pylori [12]): 64 µg/mL (≈ 374 µM)
- MIC (Helicobacter pylori [13]): 8 µg/mL (≈ 46.7 µM)
- MIC (Klebsiella pneumoniae): > 100 µg/mL
- MIC (Morganella morganii): > 100 µg/mL
- MIC [14]: > 100 µg/mL
- MIC (Staphylococcus aureus): > 100 µg/mL

SMILES: COC(=O)c1ccc(-c2ccc(O)cc2)cc1
- MIC (Escherichia coli): > 64 µg/mL
- MIC (Helicobacter pylori [1]): > 64 µg/mL
- MIC (Staphylococcus aureus): > 64 µg/mL

SMILES: Cl.N=C(N)NCc1ccc(C(=O)Oc2ccccc2)cc1
- MIC (Escherichia coli): > 64 µg/mL
- MIC (Helicobacter pylori [1]): 16 µg/mL
- MIC (Staphylococcus aureus): > 64 µg/mL

SMILES: Cc1ccc(COC(=O)c2ccc(-c3ccc(O)cc3)cc2)cc1
- MIC (Escherichia coli): > 64 µg/mL
- MIC (Helicobacter pylori [1]): 8 µg/mL (≈ 25.1 µM)
- MIC (Staphylococcus aureus): > 64 µg/mL

SMILES: CC1(C)S[C@@H]2[C@H](NC(=O)[C@H](N)c3ccc(O)cc3)C(=O)N2[C@H]1C(=O)O [AMOXICILLIN]
- MIC (Escherichia coli): 1.6 µg/mL (≈ 4.38 µM)
- MIC (Enterococcus faecalis): 0.78 µg/mL (≈ 2.13 µM)
- MIC (Helicobacter pylori [2]): 0.05 µg/mL (≈ 0.137 µM)
- MIC (Helicobacter pylori [3]): 0.05 µg/mL (≈ 0.137 µM)
- MIC (Helicobacter pylori [4]): 0.05 µg/mL (≈ 0.137 µM)
- MIC (Helicobacter pylori [5]): 0.05 µg/mL (≈ 0.137 µM)
- MIC (Helicobacter pylori [6]): 0.05 µg/mL (≈ 0.137 µM)
- MIC (Helicobacter pylori [7]): 0.05 µg/mL (≈ 0.137 µM)
- MIC (Helicobacter pylori [8]): 0.025 µg/mL (≈ 0.0684 µM)
- MIC (Helicobacter pylori [9]): 0.025 µg/mL (≈ 0.0684 µM)
- MIC (Helicobacter pylori [1]): 0.05 µg/mL (≈ 0.137 µM)
- MIC (Helicobacter pylori [10]): 0.025 µg/mL (≈ 0.0684 µM)
- MIC (Helicobacter pylori [11]): 0.05 µg/mL (≈ 0.137 µM)
- MIC (Helicobacter pylori [12]): 0.025 µg/mL (≈ 0.0684 µM)
- MIC (Helicobacter pylori [13]): 0.05 µg/mL (≈ 0.137 µM)
- MIC (Klebsiella pneumoniae): 50 µg/mL (≈ 137 µM)
- MIC (Morganella morganii): > 100 µg/mL
- MIC [14]: 0.78 µg/mL (≈ 2.13 µM)
- MIC (Staphylococcus aureus): 0.2 µg/mL (≈ 0.547 µM)

SMILES: Cl.N=C(N)NCc1ccc(C(=O)O)cc1
- MIC (Escherichia coli): > 64 µg/mL
- MIC (Helicobacter pylori [1]): > 64 µg/mL
- MIC (Staphylococcus aureus): > 64 µg/mL

SMILES: NCc1ccc(C(=O)O)cc1 [AMINOMETHYLBENZOIC ACID]
- MIC (Escherichia coli): > 64 µg/mL
- MIC (Helicobacter pylori [1]): > 64 µg/mL
- MIC (Staphylococcus aureus): > 64 µg/mL
